Values after ≈ are worked out from the molar mass of the structure shown. Active and inactive are the calls of the source. Unless noted, no cut-off for these calls is given here.
Tests used:
Plasmodium falciparum [1] = assay: Antimalarial activity against chloroquine-sensitive Plasmodium falciparum D6 assessed as plasmodial LDH activity; format: functional, organism-based
Plasmodium falciparum [2] = assay: Antimalarial activity against chloroquine-resistant Plasmodium falciparum W2 assessed as plasmodial LDH activity; format: functional, organism-based
Vero = assay: Cytotoxicity against african green monkey Vero cells upto 23.8 […] by neutral dye assay; format: cell-based, Chlorocebus sabaeus
In short: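 Vero monkey kidney cells were exposed to compound up to a highest concentration of 23.8, with viability read by neutral red uptake.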

[3] = Inhibition of beta-hematin formation; format: functional
Leishmania donovani = assay: Antileishmanial activity against Leishmania donovani promastigote by Alamar Blue assay; format: functional, organism-based
[4] = Selectivity index, ratio of IC50 for african green monkey Vero cells to IC50 for chloroquine-sensitive Plasmodium falciparum D6; format: toxicity, cell-based; conditions: Vero cells versus Plasmodium falciparum D6, read-out: Ratio IC50
[5] = Selectivity index, ratio of IC50 for african green monkey Vero cells to IC50 for chloroquine-resistant Plasmodium falciparum W2; format: toxicity, cell-based; conditions: Vero cells versus Plasmodium falciparum W2, read-out: Ratio IC50
Staphylococcus aureus [6] = assay: Antimicrobial activity against Staphylococcus aureus ATCC 29213 by CLSI method; format: functional, organism-based
Staphylococcus aureus [7] = assay: Antimicrobial activity against methicillin-resistant Staphylococcus aureus ATCC 43300 by CLSI method; format: functional, organism-based
[8] = system: Mycobacterium intracellulare; assay: Antimicrobial activity against Mycobacterium intracellulare ATCC 23068 by Franzblau method; format: functional, organism-based
Escherichia coli [9] = assay: Antimicrobial activity against Escherichia coli ATCC 35218 by CLSI method; format: functional, organism-based
Pseudomonas aeruginosa = assay: Antimicrobial activity against Pseudomonas aeruginosa ATCC 27853 by CLSI method; format: functional, organism-based
In short: (§1)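 Antibacterial testing used CLSI/NCCLS broth dilution for aerobically growing bacteria, with 20 as the highest test concentration.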

Aspergillus fumigatus = assay: Antifungal activity against Aspergillus fumigatus; format: functional, organism-based
In short: (§2)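 Yeasts and A. fumigatus were tested by broth microdilution following the NCCLS antifungal standards. The highest test concentration was 20.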

Nakaseomyces glabratus [10] = assay: Antifungal activity against Candida glabrata; format: functional, organism-based; in short: as §2
Cryptococcus neoformans [11] = assay: Antifungal activity against Cryptococcus neoformans; format: functional, organism-based; in short: as §2
Candida albicans [12] = assay: Antifungal activity against Candida albicans at 20 ug/ml; format: functional, organism-based
In short: (§3)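 Broth dilution antifungal testing followed the NCCLS reference method for yeasts, with 20 as the highest test concentration. MIC was the lowest concentration with no detectable growth. MFC was the lowest concentration killing the organism.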

Candida albicans [13] = assay: Fungicidal activity against Candida albicans at 20 ug/ml; format: functional, organism-based; in short: as §3
Pichia kudriavzevii [14] = assay: Antifungal activity against Candida krusei at 20 ug/ml; format: functional, organism-based; in short: as §3
Pichia kudriavzevii [15] = assay: Fungicidal activity against Candida krusei at 20 ug/ml; format: functional, organism-based; in short: as §3
Pichia kudriavzevii [16] = assay: Antifungal activity against Candida krusei; format: functional, organism-based; in short: as §2
[17] = system: Mycobacterium intracellulare; assay: Antimicrobial activity against Mycobacterium intracellulare ATCC 23068 at 20 ug/ml by Franzblau method; format: functional, organism-based
[18] = system: Mycobacterium intracellulare; assay: Bactericidal activity against Mycobacterium intracellulare ATCC 23068 at 20 ug/ml by Franzblau method; format: functional, organism-based
Escherichia coli [19] = assay: Antimicrobial activity against Escherichia coli ATCC 35218 at 20 ug/ml by CLSI method; format: functional, organism-based; in short: as §1
Escherichia coli [20] = assay: Bactericidal activity against Escherichia coli ATCC 35218 at 20 ug/ml by CLSI method; format: functional, organism-based; in short: as §1
[21] = Ratio of chloroquine IC50 to compound IC50 for inhibition of beta-hematin formation
Plasmodium berghei [22] = assay: Antimalarial activity against Plasmodium berghei blood-schizont in mouse malaria model assessed as disease curative activity at 100 mg/kg, po after 60 days; format: functional
In short: (§4)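 P. berghei-infected mice, 6 per group, received compound orally once daily for 4 days at 10, 25, 50 or 100 mg/kg/day. "Active" meant all treated animals were parasitaemia-negative up to D+7. "Curative" meant complete parasite elimination with survival to D+60. Outcomes were recorded as cured/total.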

Plasmodium berghei [23] = assay: Antimalarial activity against Plasmodium berghei blood-schizont in mouse malaria model assessed as elimination of parasitemia at 25 mg/kg, po for 4 days for 4 days measured after 7 days; format: functional, organism-based; set-up: dose 25 mg/kg; in short: as §4
Plasmodium berghei [24] = assay: Antimalarial activity against Plasmodium berghei blood-schizont in mouse malaria model assessed as elimination of parasitemia at 50 mg/kg, po for 4 days for 4 days measured after 7 days; format: functional, organism-based; set-up: dose 50 mg/kg; in short: as §4
Plasmodium berghei [25] = assay: Antimalarial activity against Plasmodium berghei blood-schizont in mouse malaria model assessed as elimination of parasitemia at 10 mg/kg, po for 4 days for 4 days measured after 7 days; format: functional, organism-based; set-up: dose 10 mg/kg; in short: as §4
Cryptococcus neoformans [26] = assay: Fungicidal activity against Cryptococcus neoformans at 20 ug/ml; format: functional, organism-based; in short: as §3
Nakaseomyces glabratus [27] = assay: Antifungal activity against Candida glabrata at 20 ug/ml; format: functional, organism-based; in short: as §3
Nakaseomyces glabratus [28] = assay: Fungicidal activity against Candida glabrata at 20 ug/ml; format: functional, organism-based; in short: as §3
[29] = Plasmodium falciparum, D6, read-out: IC50
[30] = Plasmodium falciparum, W2, read-out: IC50

## COc1cc(NC(C)CCCNC(=O)C[C@@H](NC(=O)[C@H](N)CCCN)C(=O)O)c2nc(C(C)(C)C)ccc2c1 (some centres not stated)
Plasmodium falciparum [1]; [29]
  IC50: 2.5 µg/mL (≈ 4.59 µM)
Plasmodium falciparum [2]; [30]
  IC50: 3.4 µg/mL (≈ 6.24 µM)
Vero
  IC50: Non-toxic
[3]
  IC50: > 1000 µM
Leishmania donovani
  IC50: Not Active
  IC90: inactive
[4]
  selectivity ratio: > 9.5
[5]
  selectivity ratio: > 7
Staphylococcus aureus [6]
  Activity: inactive
Staphylococcus aureus [7]
  Activity: inactive
[8]
  Activity: inactive
Escherichia coli [9]
  Activity: inactive
Pseudomonas aeruginosa
  Activity: inactive
Aspergillus fumigatus
  Activity: inactive
Nakaseomyces glabratus [10]
  IC50: 13.7 µg/mL (≈ 25.1 µM)
  MFC: 20 µg/mL (≈ 36.7 µM)
  MIC: 20 µg/mL (≈ 36.7 µM)
Cryptococcus neoformans [11]
  IC50: 4.86 µg/mL (≈ 8.92 µM)
  MFC: 10 µg/mL (≈ 18.4 µM)
  MIC: 10 µg/mL (≈ 18.4 µM)
Candida albicans [12]
  Activity: inactive
Candida albicans [13]
  Activity: inactive
Pichia kudriavzevii [14]
  Activity: inactive
Pichia kudriavzevii [15]
  Activity: inactive

## COc1cc(NC(C)CCCNC(=O)[C@@H](CCCNC(=N)N)NC(=O)[C@H](N)CCCNC(=N)N)c2nc(C(C)(C)C)ccc2c1 (some centres not stated)
Plasmodium falciparum [1]
  IC50: Not Active
Plasmodium falciparum [2]
  IC50: Not Active
Vero
  IC50: Non-toxic
[3]
  IC50: > 1000 µM
Leishmania donovani; Leishmania donovani
  IC90: 34 µg/mL (≈ 54.2 µM)
Leishmania donovani; Leishmania donovani, read-out: IC50
  IC50: 20 µg/mL (≈ 31.9 µM)
Staphylococcus aureus [6]
  IC50: 11.2 µg/mL (≈ 17.8 µM)
  MBC: 20 µg/mL (≈ 31.9 µM)
  MIC: 20 µg/mL (≈ 31.9 µM)
Staphylococcus aureus [7]
  IC50: 5.96 µg/mL (≈ 9.49 µM)
  MBC: 20 µg/mL (≈ 31.9 µM)
  MIC: 10 µg/mL (≈ 15.9 µM)
[8]
  Activity: inactive
Escherichia coli [9]
  Activity: inactive
Pseudomonas aeruginosa
  Activity: inactive
Aspergillus fumigatus
  Activity: inactive
Nakaseomyces glabratus [10]
  IC50: 12.4 µg/mL (≈ 19.8 µM)
  MFC: 20 µg/mL (≈ 31.9 µM)
  MIC: 20 µg/mL (≈ 31.9 µM)
Cryptococcus neoformans [11]
  IC50: 3.55 µg/mL (≈ 5.65 µM)
  MFC: 10 µg/mL (≈ 15.9 µM)
  MIC: 10 µg/mL (≈ 15.9 µM)
Pichia kudriavzevii [16]
  IC50: 7.08 µg/mL (≈ 11.3 µM)
  MFC: 10 µg/mL (≈ 15.9 µM)
  MIC: 10 µg/mL (≈ 15.9 µM)
[17]
  Activity: inactive
[18]
  Activity: inactive
Escherichia coli [19]
  Activity: inactive
Escherichia coli [20]
  Activity: inactive
Candida albicans [12]
  Activity: inactive
Candida albicans [13]
  Activity: inactive

## COc1cc(NC(C)CCCNC(=O)C[C@H](NC(=O)[C@@H](N)CCCCN)C(=O)O)c2ncccc2c1 (some centres not stated)
Plasmodium falciparum [1]; [29]
  IC50: 0.13 µg/mL (≈ 0.259 µM)
Plasmodium falciparum [2]; [30]
  IC50: 0.26 µg/mL (≈ 0.517 µM)
Vero
  IC50: Non-toxic
[3]
  IC50: 5.8 µM
Leishmania donovani
  IC50: Not Active
  IC90: inactive
[4]
  selectivity ratio: > 183
[5]
  selectivity ratio: > 91.5
[21]
  Ratio IC50: 16
Plasmodium berghei [22]
  Activity: 100%
Plasmodium berghei [23]
  Activity: Active
Plasmodium berghei [24]
  Activity: Active
Plasmodium berghei [25]
  Activity: Active
Staphylococcus aureus [6]
  Activity: inactive
Staphylococcus aureus [7]
  Activity: inactive
[8]
  Activity: inactive
Escherichia coli [9]
  Activity: inactive
Pseudomonas aeruginosa
  Activity: inactive

## COc1cc(NC(C)CCCNC(=O)CC[C@@H](NC(=O)[C@H](N)CCCCN)C(=O)O)c2nc(C(C)(C)C)ccc2c1 (some centres not stated)
Plasmodium falciparum [1]
  IC50: Not Active
Plasmodium falciparum [2]
  IC50: Not Active
Vero
  IC50: Non-toxic
[3]
  IC50: > 1000 µM
Leishmania donovani
  IC50: Not Active
  IC90: inactive
Staphylococcus aureus [6]
  Activity: inactive
Staphylococcus aureus [7]
  Activity: inactive
[8]
  Activity: inactive
Escherichia coli [9]
  Activity: inactive
Pseudomonas aeruginosa
  Activity: inactive
Aspergillus fumigatus
  Activity: inactive
Cryptococcus neoformans [11]
  IC50: 15.2 µg/mL (≈ 26.5 µM)
  MIC: 20 µg/mL (≈ 34.9 µM)
Cryptococcus neoformans [26]
  Activity: inactive
Candida albicans [12]
  Activity: inactive
Candida albicans [13]
  Activity: inactive
Nakaseomyces glabratus [27]
  Activity: inactive
Nakaseomyces glabratus [28]
  Activity: inactive
Pichia kudriavzevii [14]
  Activity: inactive
Pichia kudriavzevii [15]
  Activity: inactive

## COc1cc(NC(C)CCCNC(=O)[C@H](CCCCN)NC(=O)[C@@H](N)CCCCN)c2ncccc2c1 (some centres not stated)
Plasmodium falciparum [1]; [29]
  IC50: 2 µg/mL (≈ 3.88 µM)
Plasmodium falciparum [2]; [30]
  IC50: 2.8 µg/mL (≈ 5.43 µM)
Vero
  IC50: Non-toxic
[3]
  IC50: 618 µM
Leishmania donovani
  IC50: Not Active
  IC90: inactive
[4]
  selectivity ratio: > 11.9
[5]
  selectivity ratio: > 8.5
Plasmodium berghei [22]
  Activity: 100%
Plasmodium berghei [23]
  Activity: Active
Plasmodium berghei [24]
  Activity: Active
Plasmodium berghei [25]
  Activity: Active
Staphylococcus aureus [6]
  Activity: inactive
Staphylococcus aureus [7]
  Activity: inactive
[8]
  Activity: inactive
Escherichia coli [9]
  Activity: inactive
Pseudomonas aeruginosa
  Activity: inactive
Aspergillus fumigatus
  Activity: inactive
Cryptococcus neoformans [11]
  IC50: 7 µg/mL (≈ 13.6 µM)
  MFC: 20 µg/mL (≈ 38.8 µM)
  MIC: 10 µg/mL (≈ 19.4 µM)
Candida albicans [12]
  Activity: inactive
Candida albicans [13]
  Activity: inactive

From ChEMBL document CHEMBL2021883, “Amino acid, dipeptide and pseudodipeptide conjugates of ring-substituted 8-aminoquinolines: synthesis and evaluation of anti-infective, β-haematin inhibition and cytotoxic activities” (Eur J Med Chem, 2012)
